Measured values: the EternaBench riboswitch data

Test system: MS2 coat protein
Experiment: apparent Kd, MS2 coat protein; higher = weaker binding; RNA-MaP array; FMN 200 µM where present
Outline: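 Each design was made on Illumina sequencing-chip clusters by stalled E. coli RNA polymerase and titrated with SNAP-549-labelled MS2 coat protein from 0.7 or 1.5 nM, doubling to 3 µM, in the absence and then the presence of constant ligand. The buffer was 100 mM Tris-HCl pH 7.5, 80 mM KCl, 4 mM MgCl2, BSA, DTT, yeast tRNA and Tween-20. The apparent Kd is the median of filtered per-cluster fits of binding curves, with green signal normalised to red-channel RNA signal and control-cluster median Fmax.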

[1] = designed as: ON switch for flavin mononucleotide, no ligand
[2] = ligand present: flavin mononucleotide, designed as: ON switch for flavin mononucleotide
[3] = designed as: OFF switch for flavin mononucleotide, no ligand
[4] = ligand present: flavin mononucleotide, designed as: OFF switch for flavin mononucleotide

Sequence	apparent Kd [1] [nM]	apparent Kd [2] [nM]	apparent Kd [3] [nM]	apparent Kd [4] [nM]
GGACGUCAGAUUAACAUGAGGAUCACCCAUGUCUUUUGACAUGAGGAUAUGGAAGGUAAUUCCUUCCAGAAGGCAUGGACGUCC	1020	114		
GGAGAACAUGAGGAUCACCCAUGUGAGCGGUAGCUAGGAUAUGCGGGAAGGAAGAGAGAAGCAGAAGGAGUCGGUA	36.1	22.9		
GGAGACCUCACAGGAUAUGCUGGACUUUGUCCAGCAGAAGGGUGAAAACAUGAGGAUCACCCAUGUAUGGUCUCCAAAUUUAAC	182	13.6		
GGAGCAAGUGUCAGGAUAUCGUGGUCGAUAGAUCACGAGAAGGGACAUGAGGAUCACCCAUGUGUCCUAGCUCC			262	484
GGAGCACACAUUAACAUGAGGAUCACCCAUGUCAAAAGACAUGAGGAUAUGGAUCCGAAAAGGACCCAGAAGGCAUGGUGCUCC	427	21.8		
GGAGCCCAGUCAGGAUAUGUAACGCUAAGGCUGUUACAUGAGGAUCACCCAUGUUUCACCGUGAAACAGAAGGGACAAUUGGCG	500	147		
GGAGCCGGCACCGAGGAUAUUCAUAUUAAAACAUGAGGAUCACCCAUGUAGGCCAGAAGGCUUUGGGAGAAGGCGGAUCGGCUCG	604	38.7		
GGAGCCGGUACUGAGGAUAUUCAUAUUAAAACAUGAGGAUCACCCAUGUAGGCCAGAAGGCCUUGGGAGAAGGCGGACCAGCUCG	463	32.8		
GGAGUACAUGAGGAUCACCCAUGUUGGAACGAAGUAGGAUAUGUACAAUAUUAAAUAAAAACAGAAGGACUAAUAA	62.4	39		
GGAUAAUUGAUCCUUUUUUAUUACAUGAGGAUCACCCAUGUGCAGGAUAUCGAUUAUUAUAGUUUCGAGAAGGGCAAGAAUUGU			73.4	276
GGAUAGAUGAAGGGCGAACGCGCACAUGAGGAUCACCCAUGUAGAAGGCGGUCCGCAACGCGGAUCGAGGAUAUAUAGUAUACG			18.4	16.8
GGAUAGGACAGAGGAUAUACCGAUAGGAGAUACUAUCGACUAUUCCUCACAUGAGGAUCACCCAUGUAGAAGGCUGUCCUAUCG			16.9	58.1
GGAUAGGACAGAGGAUAUACCGAUAGGAUCUACUAUCGAACAAUCCUCACAUGAGGAUCACCCAUGUAGAAGGCUGUCCUAUCG			23.9	274
GGAUAGGACAGAGGAUAUACGCGCUAGAGAUACUAGCAAAAUUUCCUCACAUGAGGAUCACCCAUGUAGAAGGCUGUCCUAUCG			20.1	580
GGAUAGGACAGAGGAUAUACGGAUAGGAUCUACUAUCUUCUUCAAAUAACAUGAGGAUCACCCAUGUAGAAGGCUGUCCUAUCG			16	31.9
GGAUAGGACAGAGGAUAUACGUGCCAGAGAUACUAGCAAAAUUUCCUCACAUGAGGAUCACCCAUGUAGAAGGCUGUCCUAUCG			33.6	293
GGAUAGGACAGAGGAUAUACGUGCUAGACAUACUAGCAAAAUUUCCUCACAUGAGGAUCACCCAUGUAGAAGGCUGUCCUAUCG			18.7	440
GGAUAGGACAGAGGAUAUACGUGCUAGAGAUACGAGCAAAAUUUCCUCACAUGAGGAUCACCCAUGUAGAAGGCUGUCCUAUCG			32.5	578
GGAUAGGACAGAGGAUAUACGUGCUAGAGAUACUAGCAAAAUUUCCUCACAUGAGGAUCACCCAUGUAGAAGGCUGUACUAUCG			15.2	202
GGAUAGGACAGAGGAUAUACGUGCUAGAGAUACUAGCAAAAUUUUCUCACAUGAGGAUCACCCAUGUAGAAGGCUGUCCUAUCG			5.08	17.4
GGAUAGGAUAGAGGAUAUACGUGCUAGAGAUACUAGCAAAAUUUCCUCACAUGAGGAUCACCCAUGUAGAAGGCUGUCCUAUCG			10.6	193

Sequence	apparent Kd [1] [nM]	apparent Kd [2] [nM]	apparent Kd [3] [nM]	apparent Kd [4] [nM]
GGAUAGGGCAGAGGAUAUACGUGCUAGAGAUACUAGCAAAAUUUCCUCACAUGAGGAUCACCCAUGUAGAAGGCUGUCCUAUCG			14.1	464
GGAUCCAUCACAGGAUAUGCUGGACUUUGUCCAGCAGAAGGGUGAACAUGAGGAUCACCCAUGUAAAAGGAUCCUAUAUUUAAU	124	24.9		
GGAUCGAAUGUGAGGAUAUGCAGGUCCUUGGAUCUGCAGAAGGCACAUGAGGAUCACCCAUGUGACCAAGAUCC			50	548
GGAUCGAAUGUGAGGAUAUGCUGGUCCUUGGAUCAGCAGAAGGCACAUGAGGAUCACCCAUGUGACCUAGAUCC			32.7	430
GGAUCGAAUGUGAGGAUAUGCUGGUCCUUGGAUCAGCAGAAGGCACAUGAGGAUCACCCAUGUGUUCCCGGUCC			79.5	716
GGAUCGAGUGUGAGGAUAUGCUGGUCCUUGGAUCAGCAGAAGGCACAUGAGGAUCACCCAUGUGAAGACGAUCC			23.6	187
GGAUCGAGUGUGAGGAUAUGCUGGUCCUUGGAUCAGCAGAAGGCACAUGAGGAUCACCCAUGUGAAGACGGUCC			32.3	201
GGAUCGAGUGUGAGGAUAUGCUGGUCCUUGGAUCAGCAGAAGGCACAUGAGGAUCACCCAUGUGAAUACGGUCC			24	165
GGAUCGUAUGUCAGGAUAUACCACUGGAUACAGUGGUAGAAGGGACAUGAGGAUCACCCAUGUUCUAUCGAUCC			15.9	20.4
GGAUGACAAAGUCAUCCCUGACGGACAUGAGGAUCACCCAUGUAGGAUAUGCUACUCAAAGAGUAGCAGAAGGACAUGUGUCUU			35.5	206
GGAUGACAAAGUCAUCCUAUUCGAACAUGAGGAUCACCCAUGUAGGAUAUGGUACUCAAAGAGUACCAGAAGGACAUGUGCUUU			36.2	127
GGAUGAUUAAUAGGAUAUUAGUUGUAAAAUGGUUAAGAAGGAUUAAUGAUUUAAACGACCAGUUACAUGAGGAUCACCCAUGUA	21.6	18.9		
GGAUUACAUGAGGAUCACCCAUGUGAGGAUAUCGAUGUCCCUAGGAGCGUGCGGGACUCGAGAAGGCACUUGGA			39.7	234
GGAUUACAUGAGGAUCACCCAUGUGAGGAUAUCGAUGUCCCUUGGCGCGUGCGGGACUCGAGAAGGCACUUGGA			47.8	248
GGAUUACAUGAGGAUCACCCAUGUGAGGAUAUCGAUGUCCUCAAUCAAGUGCGGGACUCGAGAAGGCACUUGGA			70.3	30.9
GGAUUACAUGAGGAUCACCCAUGUGAGGAUAUCGAUGUCCUGUAAUUCGUGCGGGACUCGAGAAGGCACUUGGA			51.3	168
GGAUUUCCUGAGGAUAUUGCAUCACCCGAUUUAUAAGAAGGCAGAACAUGAGGAUCACCCAUGUGGGUCUCCGG			18.9	23.1
GGCAAUAUGUAGGAUAUCGUAUCGGAAACGAUACGAGAAGGGCAAACAUGAGGAUCACCCAUGUUCUUCAAGCC			13	16.6
GGCACACAUGAGGAUCACCCAUGUGAGGAUAUGGUGCGAUCGUCGAAAGACGAUAGCACCAGAAGGCACAUGCC			18.2	39.5
GGCCCGGGAGGAUAUACAUGAGGAUCACCCAUGUGCGGGCCCGGGAUCCCGGGCCCGUGUAGAAGGCCCGGGCC			13.4	16.5
GGCCUGUUAGGAUAUUAGUAGUAGUCAGAAUAGACUAUUACUGAGAAGGAACAUGAGGAUCACCCAUGUUGGCC			16.5	19.3
